AP ELISA ortho = alternative pathway complement inhibition, orthogonal assay; Human serum alternative complement pathway, LPS-coated ELISA, C3 deposition; tested in compound mixtures; inhibition, % at 5 µM; 62,000 compounds, 0.08% hits; AID 1235;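 active = inhibition above 30% in each of the two pooled mixtures holding the compound, so the lower value exceeds 30%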
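Assay system: Human serum alternative complement pathway, C3 deposition on LPS-coated wells | Incubation: 1 h serum-compound exposure at 37 °C | Doses: 5 µM per compound in ten-compound mixtures | Read-out: Percent inhibition | Technique: ELISA with HRP anti-human C3 antibody, TMB substrate, absorbance 450 nm | Replication: Two pool placements per compound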
Ecoli WT expand = growth inhibitors of E. coli BW25113 wild type; OD600 absorbance; growth inhibition, % at 100 µM; 98,000 compounds, 0.15% hits; AID 710;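 active = growth inhibition above about 50% at one test dose, limit read from the data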;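 also: growth measured after 20 h incubation at 37 °C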
tolC growth inh = growth inhibitors of E. coli BW25113 tolC mutant | OD615 | growth inhibition, % at 10 µM (by protocol) | 65,000 compounds, 2.2% hits;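 active = growth inhibition at or above a cutoff equal to the mean over every tested compound plus 3 SD, cut at about 60% in these data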;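 also: growth measured after 20 h incubation at 37 °C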
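signal = optical density read at 615 nm | test system = E. coli ΔtolC::kan strain BW25113 | timing = 20 h compound exposure of bacteria at 37 °C | buffer or medium = LB medium plus 50 µg/mL kanamycin | compound dosing = 10 µM final, single dose | evaluation = % inhibition of E. coli growth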
M1 antagonist = antagonists of rat M1 muscarinic receptor; CHO-M1 cells, Fluo-4 calcium, ACh EC80 antagonist mode; stronger effect = lower value; B-score at 10 µM; 64,000 compounds, 3.4% hits; AID 628;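 active = calcium fluorescence response, raw or row-and-column corrected B-score, differing from the plate sample mean either way at a set confidence level, mostly lower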
WNV protease inh = WNV NS2B-NS3 proteinase inhibition. 65,000 compounds, 0.18% hits. z-score (test concentration not listed). WNV NS2B-NS3 protease, fluorogenic substrate Ex360/Em465; stronger effect = lower value. P06935; in the data active = z-score below about -3
M1 ag = M1 muscarinic receptor agonism | CHO-M1 cells, Fluo-4 calcium fluorescence, agonist mode; stronger effect = higher value | B-score at 10 µM | 64,000 compounds, 3% hits | AID 626;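 active = fluorescence rise, raw or as B-score row- and column-corrected plate score, outside the 99.7% band of its plate's samples, either direction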
M1 ag confirm = confirmation of rat M1 muscarinic receptor agonists | shares compounds with M1 ag | CHO-M1 cells, Fluo-4 calcium fluorescence, agonist mode; actives lie on both sides | fluorescence change (max-min) at 10 µM | 1,700 compounds, 19% hits | AID 1488;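 active = fluorescence change differs from the solvent-only DMSO control mean at a set confidence level in both duplicate runs; inconclusive = differs from solvent-only control mean in just one of two runs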;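 also: an EC20 dose of acetylcholine follows compound addition during the same imaging run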
M4 agonist ctr = counter-screen for M1 agonists: activity at rat M4 receptor; shares compounds with M1 ag; CHO M4/Gqi5 cells, Fluo-4 calcium fluorescence, agonist mode; actives lie on both sides; fluorescence change (max-min) at 10 µM; 1,700 compounds, 9% hits; AID 1741;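 active = fluorescence change differing from the plate's solvent-only control wells at 99.7% confidence in both duplicates, whether higher or lower; inconclusive = differs from solvent controls in only one of two duplicates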
Target sequence (P08485 whole entry, looked up): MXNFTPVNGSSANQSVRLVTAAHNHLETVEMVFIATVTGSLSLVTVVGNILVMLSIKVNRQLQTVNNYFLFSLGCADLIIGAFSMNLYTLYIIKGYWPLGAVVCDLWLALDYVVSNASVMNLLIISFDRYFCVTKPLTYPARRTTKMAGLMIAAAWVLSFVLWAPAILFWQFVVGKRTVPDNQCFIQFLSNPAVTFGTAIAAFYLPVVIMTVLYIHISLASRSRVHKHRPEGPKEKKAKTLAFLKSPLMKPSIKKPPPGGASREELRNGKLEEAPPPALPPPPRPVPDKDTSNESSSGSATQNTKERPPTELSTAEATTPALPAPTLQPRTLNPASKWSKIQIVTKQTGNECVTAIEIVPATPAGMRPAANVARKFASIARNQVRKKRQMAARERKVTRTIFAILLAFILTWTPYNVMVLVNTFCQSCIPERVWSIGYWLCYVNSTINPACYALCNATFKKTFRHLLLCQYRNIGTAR
A number is an active result; . = inactive; ? = inconclusive; / = not tested or not shown. Only some compounds are listed: those with a hit (about 5.2% of all), similar ones and a draw of the others.

SMILES	AP ELISA ortho	Ecoli WT expand	tolC growth inh	M1 antagonist	WNV protease inh	M1 ag	M1 ag confirm	M4 agonist ctr
O=C(COC(=O)CN1C(=O)C2CC=CCC2C1=O)Nc1cc(C(F)(F)F)ccc1N1CCOCC1 (stereo not given)	.	.	.	.	.	3.6	?	?
COC(=O)c1ccc2c(c1)N(Cc1ccccc1F)C(=O)c1ccccc1S2=O (stereo not given)	.	.	.	.	.	4.9	?	.
CCOC(=O)c1ccc(S(=O)(=O)Nc2ccccc2-c2nnn(CC)n2)cc1	.	.	.	-3	.	3.8	?	?
Cc1cc(N2CCN(c3ccccc3)CC2)n2c(n1)nc1ccccc12	.	.	.	.	.	7.5	-32	.
O=C1CN(C(=O)c2ccc(Br)o2)C(c2ccc(F)cc2)c2cc(Cl)ccc2N1 (stereo not given)	.	.	.	.	.	2.8	.	?
COc1cc2cc(C(c3nnnn3C3CCCC3)N3CCCCCC3)c(=O)[nH]c2cc1OC (stereo not given)	.	.	.	.	.	.	/	/
CCCCOCCCNC(=O)c1cccs1	.	.	.	.	.	.	/	/
C1CCc2nnc(-c3nnc4n3CCCCC4)n2CC1	.	.	.	.	.	.	/	/
N=c1c(C(=O)NCc2ccco2)cc2c(=O)n3ccccc3nc2n1Cc1ccc(Cl)cc1	.	.	.	/	.	/	/	/
CCOc1cc2c(cc1OCC)C(c1cc(OC)c(O)c(OC)c1)NCC2 (stereo not given)	.	/	.	.	.	.	/	/
COc1ccccc1Oc1ccc(S(=O)(=O)NCc2ccccn2)cc1	.	.	.	.	.	12	?	?
COc1ccc(N2CCN(C(=O)CSc3nnnn3-c3ccc4c(c3)OCCO4)CC2)cc1	.	.	.	.	.	-3	.	?
Cc1ccc(-c2noc(CN(C(=O)Cc3ccccc3)C(C)C)n2)cc1	/	.	/	/	/	/	/	/
Cc1cc(C)c2c(=O)n(CC(=O)N3CCC(N4CCCCC4)CC3)sc2n1	.	.	.	.	.	.	/	/
CCOc1ccccc1N1CCN(C(=O)C2c3ccccc3Oc3ccccc32)CC1	/	.	/	/	/	/	/	/
CC1=NC(C(F)(F)F)(C(F)(F)F)C(C#N)=C(C)N1	.	.	.	.	.	.	/	/
CCn1c(=N)c(C(=O)NC)cc2c(=O)n3cccc(C)c3nc21	.	/	.	.	.	.	/	/
CCNC(=O)CN(c1ccc(CC)cc1)S(C)(=O)=O	.	.	.	/	.	/	/	/
COCCn1c(=N)c(C(=O)NCc2ccco2)cc2c(=O)n3ccccc3nc21	.	.	.	.	.	3.6	66	.
Cc1cc(C)nc(/N=c2/ssnc2Cl)c1	.	.	.	.	.	6.33	.	?
NC(=O)NC(c1ccccc1)c1cccc2ccccc12 (stereo not given)	/	.	/	/	/	/	/	/
CCc1cc2cccc(C)c2nc1SCC(=O)N1CCN(C(=O)c2ccco2)CC1	.	.	.	.	.	2.5	.	.
Cc1cccc(C(=O)N2CCN(c3ccc(C(F)(F)F)cn3)CC2)c1C	/	.	/	/	/	/	/	/
Cc1[nH]n(C(C)(C)C)c(=O)c1Sc1ccc(Cl)cc1	.	.	.	.	.	.	/	/
CCCn1c(-c2cccs2)nc2nc3ccccc3nc21	/	.	/	/	/	/	/	/
SMILES	AP ELISA ortho	Ecoli WT expand	tolC growth inh	M1 antagonist	WNV protease inh	M1 ag	M1 ag confirm	M4 agonist ctr
COc1ccc(OC)c(C2=NOC(C(=O)NCc3ccco3)C2)c1 (stereo not given)	/	.	/	/	/	/	/	/
CCN1C(=O)/C(=C2/SC(C)=C(C)N2CC)SC1=S	.	.	.	.	.	3.2	.	.
CCOC(=O)N1CCN(C(=O)C(C)N(c2ccc(Oc3ccccc3)cc2)S(C)(=O)=O)CC1 (stereo not given)	.	.	.	.	.	3.6	.	.
COc1ccc(S(C)(=O)=O)cc1S(C)(=O)=O	.	.	.	.	.	.	/	/
CC(=O)Nc1cc(S(=O)(=O)C(F)(F)F)ccc1Cl	.	.	.	.	.	.	/	/
Cc1ccc(Cc2cnc(NC(=O)c3ccco3)s2)cc1	/	.	/	/	/	/	/	/
CC1CCCCN1c1cc(C#N)c(C#N)cc1[N+](=O)[O-] (stereo not given)	/	.	/	/	/	/	/	/
Cc1ccc(Cn2c(SCCN3CCOCC3)nc3c2c(=O)n(C)c(=O)n3C)cc1	.	.	.	.	.	.	/	/
O=C(CCn1c(=O)c2sccc2n(CC(=O)OCc2ccccc2)c1=O)NCc1ccco1	.	.	.	.	.	.	/	/
Cc1cc(N2CCN(C)CC2)nc2ccc(NC(=O)CCC(=O)NCc3ccco3)cc12	.	.	.	.	.	.	/	/
COc1cccc(NC(=O)CSc2nc3c(c(=O)n2C)SC(C)C3)c1 (stereo not given)	.	.	.	.	.	.	/	/
CC1(C)CC(=O)C=C(Nc2ccccc2NC(=O)c2cnccn2)C1	.	.	.	-1.8	.	21.2	.	.
COc1cccc(-c2nn3c(-c4cccc(C)c4)nnc3s2)c1	.	.	.	.	.	24	?	.
COc1ccc(C(=O)OC(C(=O)c2ccccc2)c2ccccc2)cc1 (stereo not given)	/	.	/	/	/	/	/	/
O=C(CSCc1c(F)cccc1Cl)NCc1ccco1	.	.	.	.	.	1.5	.	.
O=C(Nc1cccc(-c2cn3cccnc3n2)c1)c1ccco1	.	.	.	.	.	.	/	/
COC(=O)c1ccc(C(=O)OC)c(NC(=O)CCC(=O)O)c1	.	.	.	.	.	4.2	.	.
Cc1ccc(S(=O)(=O)c2cc3c(=O)n4ccccc4nc3n(Cc3ccco3)c2=N)cc1	.	.	.	.	.	-2.4	.	.
CCCCN(CCCC)C(=O)CSc1nnc(-c2cc(OC)c(OC)c(OC)c2)o1	.	.	70.8	.	.	4.44	?	?
COC(=O)c1ccc2c(=O)n(CCCCCC(=O)N3CCN(c4ccccc4)CC3)c(=O)[nH]c2c1	.	.	.	.	.	11	.	.
C/C=C(\CS(=O)(=O)c1ccccc1)S(=O)(=O)c1ccccc1	.	.	.	.	.	.	/	/
CCOC(=O)C1CCCN(C(=O)CN2CCN(Cc3ccc(Cl)cc3)C2=O)C1 (stereo not given)	.	.	.	.	.	22.8	202	.
Cc1ccc(CNC(=O)c2cc3c(=O)n4ccccc4nc3n(Cc3ccco3)c2=N)cc1	/	/	.	.	.	4.8	198	.
Cc1ccc2cc(C#N)c(N3CCCN(C(=O)C4CCCO4)CC3)nc2c1C (stereo not given)	.	.	.	.	.	4.1	.	.
COc1cccc(C(CC(=O)Nc2cccc3ccccc23)NC(=O)c2ccccc2)c1 (stereo not given)	/	.	/	/	/	/	/	/
CCn1c(SCC(=O)c2cc(C)n(-c3ccc(C(=O)OC)cc3)c2C)nnc1-c1cccnc1	.	.	.	.	.	3.9	-20	?

From PubChem BioAssay
